According to ChEMBL document CHEMBL4014350, “Alkoxyurea-Based Histone Deacetylase Inhibitors Increase Cisplatin Potency in Chemoresistant Cancer Cell Lines” (J Med Chem, 2017):
Activity calls are given as the source filed them. The rule behind the calls is not given here.

What was measured:
CAL-27 [1] = assay: Potentiation of 0.5 uM cisplatin-induced cytotoxicity against human CAL27 cells assessed as decrease in cell viability measuring combination index at 600 uM preincubated for 48 hrs followed by cisplatin treatment measured after 72 hrs by MTT assay; assay type: functional; conditions: in the assay text read “at 600 nM” for “at 600 uM”
Method in brief: (§1)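 Cal27 and cisplatin-resistant Cal27CisR cells were preincubated with the HDAC inhibitor for 48 h, then given cisplatin in combination. Viability was read by MTT after 72 h. The combination index was computed by the Chou–Talalay method: CI > 1 is antagonism, CI = 1 is additive, and CI < 0.9 is synergism. Points with fraction affected below 0.20 were flagged.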

Homo sapiens = organism: Homo sapiens; assay: Selectivity index, ratio of IC50 for human recombinant HDAC8 to IC50 for full length human recombinant N-terminal GST-tagged HDAC6 expressed in baculovirus infected sf9 cells
Method in brief: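 Ratio of isolated-enzyme IC50 values. HDAC1, HDAC6 and HDAC8 IC50s were each the mean ± SD of three independent experiments.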

[2] = molecular target: T1, Histone deacetylase 1/6 (Homo sapiens) (UniProt Q13547+Q9UBN7); assay: Inhibition of HDAC1/HDAC6 in human Cal27CisR cells assessed as potentiation of 20 uM cisplatin-induced cytotoxicity by measuring combination index at 800 nM preincubated for 48 hrs followed by cisplatin treatment measured after 72 hrs by MTT assay
[3] = molecular target: T1, Histone deacetylase 1/6 (Homo sapiens); assay: Inhibition of HDAC1/HDAC6 in human Cal27CisR cells assessed as potentiation of 1 uM cisplatin-induced cytotoxicity by measuring combination index at 600 uM preincubated for 48 hrs followed by cisplatin treatment measured after 72 hrs by MTT assay; assay type: cell-based
Method in brief: (§2)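 Cal27CisR cells preincubated 48 h with the HDAC inhibitor, then exposed to cisplatin for 72 h. Viability read by MTT. Combination index calculated by the Chou–Talalay method: CI > 1 antagonism, CI = 1 additive, CI < 0.9 synergism. Points with fraction affected below 0.20 are flagged. Values are the mean of three experiments.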

CAL-27 [4] = assay: Induction of apoptosis in human CAL27 cells at 1 uM for 48 hrs by propidium iodide dye-based flow cytometry; assay type: functional, cell-based
CAL-27 [5] = assay: Potentiation of 0.316 uM cisplatin-induced cytotoxicity against human CAL27 cells assessed as decrease in cell viability by measuring combination index at 100 uM preincubated for 48 hrs followed by cisplatin treatment measured after 72 hrs by MTT assay; assay type: functional; conditions: in the assay text read “at 100 nM” for “at 100 uM”; method in brief: as §1
[6] = molecular target: T1, Histone deacetylase 1/6 (Homo sapiens); assay: Inhibition of HDAC1/HDAC6 in human Cal27CisR cells assessed as potentiation of 5 uM cisplatin-induced cytotoxicity by measuring combination index at 400 uM preincubated for 48 hrs followed by cisplatin treatment measured after 72 hrs by MTT assay; assay type: cell-based; method in brief: as §1
[7] = molecular target: T1, Histone deacetylase 1/6 (Homo sapiens); assay: Inhibition of HDAC1/HDAC6 in human Cal27CisR cells assessed as potentiation of 1 uM cisplatin-induced cytotoxicity by measuring combination index at 400 nM preincubated for 48 hrs followed by cisplatin treatment measured after 72 hrs by MTT assay
CAL-27 [8] = assay: Potentiation of 0.316 uM cisplatin-induced cytotoxicity against human CAL27 cells assessed as decrease in cell viability by measuring combination index at 200 uM preincubated for 48 hrs followed by cisplatin treatment measured after 72 hrs by MTT assay; assay type: functional; conditions: in the assay text read “at 200 nM” for “at 200 uM”; method in brief: as §1
CAL-27 [9] = assay: Potentiation of 2 uM cisplatin-induced cytotoxicity against human CAL27 cells assessed as decrease in cell viability by measuring combination index at 200 uM preincubated for 48 hrs followed by cisplatin treatment measured after 72 hrs by MTT assay; assay type: functional; conditions: in the assay text read “at 200 nM” for “at 200 uM”
Method in brief: (§3)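 HDAC inhibitor was added 48 h before cisplatin, then cells were exposed to cisplatin for 72 h and viability was read by MTT assay. Combination index was computed by the Chou–Talalay method: CI > 1 is antagonism, CI = 1 additive, CI < 0.9 synergism. Points with fraction affected below 0.20 were flagged.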

CAL-27 [10] = assay: Potentiation of 2 uM cisplatin-induced cytotoxicity against human CAL27 cells assessed as decrease in cell viability by measuring combination index at 400 uM preincubated for 48 hrs followed by cisplatin treatment measured after 72 hrs by MTT assay; assay type: functional; conditions: in the assay text read “at 400 nM” for “at 400 uM”; method in brief: as §3
[11] = molecular target: T1, Histone deacetylase 1/6 (Homo sapiens); assay: Inhibition of HDAC1/HDAC6 in human Cal27CisR cells assessed as potentiation of cisplatin-induced cytotoxicity by measuring fold reduction in cisplatin IC50 at 0.5 uM preincubated for 48 hrs followed by cisplatin treatment measured after 72 hrs by MTT assay relative to cisplatin alone; assay type: cell-based
Method in brief: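 Cal27CisR cells were pretreated 48 h with 0.5 μM inhibitor, then exposed to increasing cisplatin concentrations for 72 h, with IC50 by MTT. The shift factor is the IC50 of cisplatin alone divided by the IC50 of the combination. Data are mean ± SEM of pooled independent experiments (at least three), each in triplicate, and significance was tested by t test (p < 0.05).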

CAL-27 [12] = assay: Potentiation of cisplatin-induced cytotoxicity against human CAL27 cells assessed as decrease in cell viability at 0.5 uM preincubated for 48 hrs followed by cisplatin treatment measured after 72 hrs by MTT assay relative to cisplatin alone; assay type: functional
Method in brief: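 Cells were preincubated 48 h with HDAC inhibitor, then cisplatin was added over a concentration range for 72 h, with MTT read-out. Shift factor is cisplatin-alone IC50 divided by combination IC50. Data are mean ± SEM of pooled data from at least three independent experiments, each in triplicate. Significance was by t test (p < 0.05).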

Cal27CisR = assay: Induction of apoptosis in human Cal27CisR cells at 1 uM for 48 hrs by propidium iodide dye-based flow cytometry; assay type: functional, cell-based
CAL-27 [13] = assay: Potentiation of 5 uM cisplatin-induced cytotoxicity against human CAL27 cells assessed as decrease in cell viability by measuring combination index at 400 uM preincubated for 48 hrs followed by cisplatin treatment measured after 72 hrs by MTT assay; assay type: functional; conditions: in the assay text read “at 400 nM” for “at 400 uM”; method in brief: as §3
[14] = molecular target: T1, Histone deacetylase 1/6 (Homo sapiens); assay: Inhibition of HDAC1/HDAC6 in human Cal27CisR cells assessed as potentiation of 3.16 uM cisplatin-induced cytotoxicity by measuring combination index at 300 uM preincubated for 48 hrs followed by cisplatin treatment measured after 72 hrs by MTT assay; assay type: cell-based; method in brief: as §2
CAL-27 [15] = assay: Potentiation of 0.5 uM cisplatin-induced cytotoxicity against human CAL27 cells assessed as decrease in cell viability by measuring combination index at 400 uM preincubated for 48 hrs followed by cisplatin treatment measured after 72 hrs by MTT assay; assay type: functional; conditions: in the assay text read “at 400 nM” for “at 400 uM”; method in brief: as §1
CAL-27 [16] = assay: Potentiation of 5 uM cisplatin-induced cytotoxicity against human CAL27 cells assessed as decrease in cell viability by measuring combination index at 100 uM preincubated for 48 hrs followed by cisplatin treatment measured after 72 hrs by MTT assay; assay type: functional; conditions: in the assay text read “at 100 nM” for “at 100 uM”; method in brief: as §3
[17] = molecular target: T1, Histone deacetylase 1/6 (Homo sapiens); assay: Inhibition of HDAC1/HDAC6 in human Cal27CisR cells assessed as potentiation of 10 uM cisplatin-induced cytotoxicity by measuring combination index at 300 uM preincubated for 48 hrs followed by cisplatin treatment measured after 72 hrs by MTT assay; assay type: cell-based; method in brief: as §2

T1 sequence (Q13547 whole entry, looked up): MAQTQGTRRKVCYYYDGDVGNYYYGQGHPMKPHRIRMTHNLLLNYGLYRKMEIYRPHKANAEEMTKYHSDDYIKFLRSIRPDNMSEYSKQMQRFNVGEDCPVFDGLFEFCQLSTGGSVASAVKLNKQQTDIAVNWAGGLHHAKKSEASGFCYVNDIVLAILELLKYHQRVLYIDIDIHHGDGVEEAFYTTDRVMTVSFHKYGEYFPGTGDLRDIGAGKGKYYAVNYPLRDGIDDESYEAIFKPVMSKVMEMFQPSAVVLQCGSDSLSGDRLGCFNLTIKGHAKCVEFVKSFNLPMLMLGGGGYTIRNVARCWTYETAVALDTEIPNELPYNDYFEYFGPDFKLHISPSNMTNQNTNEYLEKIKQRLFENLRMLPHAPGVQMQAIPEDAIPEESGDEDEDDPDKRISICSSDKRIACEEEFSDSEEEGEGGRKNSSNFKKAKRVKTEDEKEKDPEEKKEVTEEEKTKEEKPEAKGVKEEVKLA
T1 sequence (Q9UBN7 whole entry, looked up): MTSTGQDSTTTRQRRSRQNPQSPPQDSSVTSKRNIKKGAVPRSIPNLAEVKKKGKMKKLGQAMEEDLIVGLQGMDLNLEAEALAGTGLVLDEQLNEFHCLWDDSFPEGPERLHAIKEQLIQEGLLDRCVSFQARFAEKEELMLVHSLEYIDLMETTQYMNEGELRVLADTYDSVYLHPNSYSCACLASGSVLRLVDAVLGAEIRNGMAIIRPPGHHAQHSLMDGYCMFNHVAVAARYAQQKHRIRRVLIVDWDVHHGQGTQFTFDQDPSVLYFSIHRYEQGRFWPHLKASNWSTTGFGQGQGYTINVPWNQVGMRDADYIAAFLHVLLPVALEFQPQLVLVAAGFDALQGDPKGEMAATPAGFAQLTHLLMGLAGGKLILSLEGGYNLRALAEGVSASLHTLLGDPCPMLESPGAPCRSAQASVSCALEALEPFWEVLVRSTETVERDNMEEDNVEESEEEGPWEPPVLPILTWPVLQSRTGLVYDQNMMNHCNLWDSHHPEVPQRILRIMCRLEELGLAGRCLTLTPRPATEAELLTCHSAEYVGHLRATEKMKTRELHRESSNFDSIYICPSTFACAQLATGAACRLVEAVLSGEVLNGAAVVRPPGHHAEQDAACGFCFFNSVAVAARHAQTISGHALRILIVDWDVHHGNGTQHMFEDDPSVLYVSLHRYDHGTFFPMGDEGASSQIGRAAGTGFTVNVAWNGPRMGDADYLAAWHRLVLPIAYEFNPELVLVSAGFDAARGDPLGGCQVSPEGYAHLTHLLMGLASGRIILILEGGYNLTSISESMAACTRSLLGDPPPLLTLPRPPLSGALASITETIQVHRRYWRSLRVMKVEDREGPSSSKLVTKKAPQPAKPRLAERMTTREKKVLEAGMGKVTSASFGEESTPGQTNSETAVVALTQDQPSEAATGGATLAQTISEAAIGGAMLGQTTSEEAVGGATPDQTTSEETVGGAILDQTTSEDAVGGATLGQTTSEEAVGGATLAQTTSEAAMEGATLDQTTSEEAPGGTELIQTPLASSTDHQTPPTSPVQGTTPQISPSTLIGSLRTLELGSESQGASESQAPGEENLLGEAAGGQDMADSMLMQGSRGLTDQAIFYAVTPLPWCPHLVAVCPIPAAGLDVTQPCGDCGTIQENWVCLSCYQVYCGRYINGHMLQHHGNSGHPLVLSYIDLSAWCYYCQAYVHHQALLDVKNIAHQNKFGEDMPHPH

| Compound | CI (CAL-27 [1]) | Ratio IC50 (Homo sapiens) | CI [2] | CI [3] | Activity (CAL-27 [4]) | CI (CAL-27 [5]) | CI [6] | CI [7] | CI (CAL-27 [8]) | CI (CAL-27 [9]) | CI (CAL-27 [10]) | fold change (FC) [11] | fold change (FC) (CAL-27 [12]) | Activity (Cal27CisR) | CI (CAL-27 [13]) | CI [14] | CI (CAL-27 [15]) | CI (CAL-27 [16]) | CI [17] |
| --- | --- | --- | --- | --- | --- | --- | --- | --- | --- | --- | --- | --- | --- | --- | --- | --- | --- | --- | --- |
| COc1cc(NC(=O)NOCCCCCC(=O)NO)c2ncccc2c1 | 0.77 | > 100 | 0.37 | < 0.2 |  |  |  |  |  |  |  |  |  |  |  |  |  |  |  |
| COc1cc(NC(=O)NOCCCCCC(=O)NO)c2nc(OC)cc(C)c2c1 | 0.66 | 550 | 0.21 | 0.56 | inactive | <0.2 | 0.19 | < 0.2 | <0.2 | 0.33 | 0.38 | 11.2 | 8.7 | inactive | 0.36 | 0.46 | 0.75 | 0.26 | 0.18 |
| COc1cc(NC(=O)NOCCCCCC(=O)NO)c2nccc(C)c2c1 | 0.58 | > 100 | 0.28 | < 0.2 | inactive | <0.2 | 0.56 | < 0.2 | <0.2 | 0.39 | 0.27 | 8.2 | 6.1 | inactive | 0.29 | < 0.2 | 0.91 | 0.5 | 0.43 |
